MrgX1 PAM: human MrgX1 positive allosteric modulation, primary screen; hit rate 0.63% among 310,000; B-score at 10 µM; MrgX1-HEK293, Fluo-4 calcium flux, FDSS; active compounds read high; Q96LB2; AID 588675;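 active means plate-corrected calcium response at least 3 library SD above typical, normal starting fluorescence, not activating the receptor alone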;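 further: compound read alongside a low EC10 to EC30 dose of BAM8-22 agonist; peak minus trough fluorescence over baseline measured at the second addition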
RGS4 block: inhibitors of human RGS4; hit rate 0.45% among 310,000; AID 463165; HEK293 M3R/RGS4 inducible, Fluo-4 calcium flux; active compounds read high; triggered by carbachol at its EC20; P49798; B-score at 10 µM;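 active means B-score, a plate-corrected calcium signal, over three deviations above library mean, with baseline fluorescence within five deviations of library mean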;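 further: RGS4 expression induced by doxycycline in cells with stable M3 receptor; B-score is computed from the integrated fluorescence ratio over baseline after carbachol; higher B-score means a larger calcium signal and so more RGS4 inhibition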
MrgX1 antagonist: human MrgX1 receptor antagonism, primary screen; hit rate 1.3% among 310,000; MRGX1-HEK293 calcium flux, Fluo-4, BAM8-22 antagonism; active compounds read low; B-score at 10 µM; AID 588676;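 active means calcium-response B-score plate-corrected more than 3 library SD below zero, starting fluorescence within 5 deviations, no agonist response on first addition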;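 further: peak minus trough fluorescence over baseline after final BAM8-22 challenge near maximal dose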
RGS4 pot: RGS4 potentiation or activation | B-score at 10 µM | hit rate 0.92% among 310,000 | HEK293 M3R/inducible RGS4, carbachol calcium flux Fluo4; active compounds read low;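 active means B-score of the integrated calcium signal more than 4 SD below the library mean, with starting fluorescence not abnormally high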;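 further: negative B-score means reduced calcium response which marks RGS4 activation or potentiation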
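Material: M3R-expressing HEK293 line, RGS4 induced by doxycycline | Schedule: Overnight RGS4 induction, 30 min dye load 37 °C, 20 min compound RT | Measured by: Fluo4 fluorescence kinetic imaging of calcium | Read-out: Integrated calcium ratio converted to B score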
KCC2 mod: KCC2 (human) Cl- transport modulation | Q9H2X9 | KCC2 cells, thallium flux FluoZin-2 fluorescence | B-score of Tl+ flux slope (higher = more flux/activation; lower = inhibition) at 10 µM | hit rate 2.2% among 190,000 | AID 1456;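 active means thallium flux slope and its plate-corrected score both differing from the plate sample mean at a set confidence after two filtering rounds, in either direction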;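 further: slope of fluorescence scaled to starting intensity during 10 to 20 s after thallium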
Target sequence (Q9H2X9 whole entry, looked up): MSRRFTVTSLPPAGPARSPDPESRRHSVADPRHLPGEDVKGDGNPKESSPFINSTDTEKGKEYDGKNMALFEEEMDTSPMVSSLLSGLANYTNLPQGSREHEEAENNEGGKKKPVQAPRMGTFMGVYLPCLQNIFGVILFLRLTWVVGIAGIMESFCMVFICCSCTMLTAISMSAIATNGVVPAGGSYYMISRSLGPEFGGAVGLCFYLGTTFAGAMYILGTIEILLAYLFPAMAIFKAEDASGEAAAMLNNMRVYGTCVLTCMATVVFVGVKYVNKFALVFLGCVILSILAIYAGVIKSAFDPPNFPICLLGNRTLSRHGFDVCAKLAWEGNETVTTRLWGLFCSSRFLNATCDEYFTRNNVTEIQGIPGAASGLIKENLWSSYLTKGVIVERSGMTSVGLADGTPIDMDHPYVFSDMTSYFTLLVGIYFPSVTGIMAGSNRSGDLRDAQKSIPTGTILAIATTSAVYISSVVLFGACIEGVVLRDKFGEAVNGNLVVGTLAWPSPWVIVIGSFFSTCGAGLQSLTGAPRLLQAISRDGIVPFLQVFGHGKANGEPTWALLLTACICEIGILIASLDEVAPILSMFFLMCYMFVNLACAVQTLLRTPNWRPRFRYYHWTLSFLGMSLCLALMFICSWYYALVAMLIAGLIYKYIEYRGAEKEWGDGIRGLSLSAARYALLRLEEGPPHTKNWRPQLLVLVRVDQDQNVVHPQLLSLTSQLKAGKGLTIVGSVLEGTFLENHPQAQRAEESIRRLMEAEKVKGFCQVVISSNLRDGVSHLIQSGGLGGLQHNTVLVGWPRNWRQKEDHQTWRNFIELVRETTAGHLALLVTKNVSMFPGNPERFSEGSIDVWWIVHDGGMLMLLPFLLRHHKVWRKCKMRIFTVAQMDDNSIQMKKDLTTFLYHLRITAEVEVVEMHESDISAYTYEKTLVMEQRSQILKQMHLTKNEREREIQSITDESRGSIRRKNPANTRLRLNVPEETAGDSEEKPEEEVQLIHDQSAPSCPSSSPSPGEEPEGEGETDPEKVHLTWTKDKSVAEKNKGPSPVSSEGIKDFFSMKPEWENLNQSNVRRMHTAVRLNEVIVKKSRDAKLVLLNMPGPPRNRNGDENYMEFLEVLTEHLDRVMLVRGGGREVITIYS
MrgX1 ag: activates human MrgX1 receptor signaling; B-score at 10 µM; hit rate 0.44% among 310,000; MrgX1-HEK293 cells, Fluo-4 calcium fluorescence, agonist mode; active compounds read high;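 active means calcium response B-score plate-corrected fluorescence ratio at least 3 library SD, with starting fluorescence B-score inside 5 SD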
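Material – MrgX1-expressing HEK293 cells · Input – 15,000 cells seeded per well · Dosing – compound as first of three additions · Times – overnight seeding, then 1 h dark dye loading · Measured by – kinetic Fluo-4 NW fluorescence of intracellular calcium · Read-out – B-scored fluorescence response ratio · Benchmarks – positive and negative control wells on each plate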
MrgX1 allo conf: reconfirmed allosteric activator of human MrgX1 receptor. shares compounds with MrgX1 PAM. MrgX1-HEK293, Fluo-4 calcium fluorescence, FDSS. activation (ratio percentage), % at 10 µM. hit rate 13% among 1,200;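 active means ratio at least 3 SD above the weak peptide control, stable starting fluorescence, no direct agonism earlier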;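 further: compound followed by low BAM8-22 agonist challenge near EC20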
HEK293 Ca flux: counter-screen for MrgX1 antagonists: effect in parental HEK293 cells; fluorescence ratio F(max-min)/F0 at 10 µM; AID 624111; shares compounds with MrgX1 antagonist; Fluo-4 calcium fluorescence, FDSS; hit rate 2% among 4,000;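 active means duplicate-averaged calcium fluorescence ratio at least three times the standard deviation of buffer wells, a nonspecific response in parental cells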
HEK293 Ca counter: activity in parental HEK293 cells without MrgX1; hit rate 0.4% among 4,000; parental HEK293 calcium flux, Fluo-4 fluorescence ratio; active compounds read high; shares compounds with MrgX1 antagonist; fluorescence ratio F(max-min)/F0 at 10 µM;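 active means calcium fluorescence ratio, averaged over duplicates, at least 3 SD of the buffer-well ratio, meaning a nonspecific response in receptor-free cells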;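 further: untransfected parental HEK293 lacking MrgX1 used as counterscreen for MrgX1 allosteric activators; fluorescence change taken during the second addition on a kinetic imager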
HEK293 Ca cntr2: activity in parental HEK293 cells lacking MrgX1 receptor; AID 624115; Fluo-4 calcium fluorescence (FDSS); active compounds read high; fluorescence ratio F(max-min)/F0 at 10 µM; hit rate 8.7% among 4,000; shares compounds with MrgX1 antagonist;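 active means calcium fluorescence ratio at least three times the spread of buffer wells, meaning a non-specific response in parental cells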
Each line names hits and unclear results; the compound was inactive in the other large screens (follow-up assays come after a bar, where shown). A selection: hits, their analogues and other compounds. The true share with any hit is near 4.7%.

COc1ccc(Cl)cc1N(CC(=O)Nc1cccc(SC)c1)S(C)(=O)=O	MrgX1 PAM 8.3 (no result: KCC2 mod) | MrgX1 allo conf inactive | HEK293 Ca flux inactive | HEK293 Ca counter inactive | HEK293 Ca cntr2 inactive
O=C1CC[C@@H](OCc2ccccc2)CCN1CC[C@H](Sc1ccccc1)c1ccccc1	none (no result: KCC2 mod)
Cc1nc2c(C#N)cnn2c2c1CCN2CC1CCCO1 (centres undefined)	MrgX1 PAM 7.2 | MrgX1 allo conf inactive | HEK293 Ca flux inactive | HEK293 Ca counter inactive | HEK293 Ca cntr2 inactive
CN(CC(=O)Nc1cccc(F)c1)C(=O)c1cccnc1Sc1ccccc1Cl	none (no result: KCC2 mod)
C=CCSc1nc(O)c(C2OC(=O)c3c2ccc(OC)c3OC)c(=O)n1-c1ccccc1 (centres undefined)	MrgX1 PAM 31 | MrgX1 allo conf inactive | HEK293 Ca flux inactive | HEK293 Ca counter inactive | HEK293 Ca cntr2 inactive
CCC1C(=NO)C(CC)C(c2ccccc2)NC1c1ccccc1 (centres undefined)	MrgX1 PAM 23 (no result: KCC2 mod) | MrgX1 allo conf inactive | HEK293 Ca flux inactive | HEK293 Ca counter inactive | HEK293 Ca cntr2 inactive
O=C(OC1CCCCC1=O)c1cccc(S(=O)(=O)N2CCCCC2)c1 (centres undefined)	none (no result: KCC2 mod)
CCCCCCC1CC(CSC(=N)N)OC1=O (centres undefined)	MrgX1 PAM 6.5 (no result: KCC2 mod) | MrgX1 allo conf inactive | HEK293 Ca flux inactive | HEK293 Ca counter inactive | HEK293 Ca cntr2 inactive
COc1ccc(Oc2nc(C)nc3c2oc2ccccc23)cc1	MrgX1 PAM 14.1 (no result: KCC2 mod) | MrgX1 allo conf 26.7% | HEK293 Ca flux inactive | HEK293 Ca counter inactive | HEK293 Ca cntr2 inactive
Cn1cccc1CC(=O)N/N=C/c1ccc(C(C)(C)C)cc1	none
CCOC(=O)c1c(CN(CC)CC)n(C)c2cc(Br)c(O)cc12	MrgX1 PAM 6.9 | MrgX1 allo conf inactive | HEK293 Ca flux inactive | HEK293 Ca counter inactive | HEK293 Ca cntr2 inactive
CCS(=O)(=O)Nc1ccc(C2=NN(S(=O)(=O)CC)C(c3cccs3)C2)cc1 (centres undefined)	none (no result: KCC2 mod)
COc1cccc(C(=O)/C=C/Nc2ccc(S(=O)(=O)Nc3cc(OC)nc(OC)n3)cc2)c1	MrgX1 PAM 20 (no result: KCC2 mod) | MrgX1 allo conf inactive | HEK293 Ca flux inactive | HEK293 Ca counter inactive | HEK293 Ca cntr2 inactive
CCOC(=O)C1CCN(C(=O)CN2C(=O)c3cccnc3Oc3ccccc32)CC1	MrgX1 PAM 8.3 (no result: KCC2 mod) | MrgX1 allo conf inactive | HEK293 Ca flux inactive | HEK293 Ca counter inactive | HEK293 Ca cntr2 inactive
O=C(CCc1nc(-c2ccccc2)c(-c2ccccc2)o1)OCc1ccc(Br)cc1	MrgX1 PAM 20 (no result: KCC2 mod) | MrgX1 allo conf inactive | HEK293 Ca flux inactive | HEK293 Ca counter inactive | HEK293 Ca cntr2 inactive
COc1ccc(Nc2oc(COc3ccc(OC)cc3)nc2C#N)cc1	none
O=C(COc1ccccc1Br)NC1CCCC1	MrgX1 PAM 7.27 | MrgX1 allo conf inactive | HEK293 Ca flux inactive | HEK293 Ca counter inactive | HEK293 Ca cntr2 inactive
COc1cc(CN(C)Cc2cccc3ccccc23)cc([N+](=O)[O-])c1O	none (no result: KCC2 mod)
COC(=O)c1ccc(CN2CCC(Oc3cccc(C(=O)N4CCOCC4)c3)CC2)cc1	none (no result: KCC2 mod)
Cc1ccc(Nc2cc(C)nc3c(C)cccc23)cc1	MrgX1 PAM 7.3 (no result: KCC2 mod) | MrgX1 allo conf inactive | HEK293 Ca flux inactive | HEK293 Ca counter inactive | HEK293 Ca cntr2 inactive
CCOC(=O)c1[nH]c2ccc(OC)cc2c1NC(=O)CN1CCc2ccccc2C1	MrgX1 PAM 8.1 | MrgX1 allo conf inactive | HEK293 Ca flux inactive | HEK293 Ca counter inactive | HEK293 Ca cntr2 inactive

Bioassay records as filed in PubChem BioAssay.
